Hits are enriched below; roughly 2.8% of the tested compounds scored in any of these assays.
NPY-Y2 PAM-ag: NPY-Y2 potentiators or agonists, primary screen, cell-based | cells expressing NPY-Y2, potentiator/agonist read-out | activation, % at 3.6 µM | 220,000 tested, 0.45% active; in the data active means activation above about 27%;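 further: cells stimulated with NPY near EC25 plus isoproterenol at EC100; 0% = vehicle plus submaximal agonist and 100% = vehicle plus saturating agonist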
Target sequence (P49146 whole entry, looked up): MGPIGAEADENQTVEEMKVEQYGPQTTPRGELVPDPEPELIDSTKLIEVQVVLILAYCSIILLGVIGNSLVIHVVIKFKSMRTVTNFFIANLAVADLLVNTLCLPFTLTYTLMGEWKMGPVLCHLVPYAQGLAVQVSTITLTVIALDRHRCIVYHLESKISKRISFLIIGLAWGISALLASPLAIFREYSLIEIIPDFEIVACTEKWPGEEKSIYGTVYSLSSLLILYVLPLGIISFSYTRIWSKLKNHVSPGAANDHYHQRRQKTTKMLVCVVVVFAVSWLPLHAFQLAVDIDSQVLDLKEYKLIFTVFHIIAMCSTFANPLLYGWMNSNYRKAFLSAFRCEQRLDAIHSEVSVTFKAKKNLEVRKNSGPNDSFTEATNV
NPY1 pot ag: NPY-Y1 receptor potentiators or agonists, primary screen, cell-based; Neuropeptide Y receptor type 1 (Homo sapiens), P25929; 220,000 tested, 0.37% active; activation, % at 3.6 µM; AID 1304, 2008; NPY-Y1 expressing cells, potentiator/agonist activation; in the data active means activation above about 33%, passing the limit was not always enough;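 further: cells stimulated with NPY at EC10 then isoproterenol at EC100; 0% = low agonist plus stimulus and 100% = saturating agonist plus stimulus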
Rad51 HR inh: human RAD51 strand exchange inhibitors, primary screen, biochemical, fluorescence | inhibition, % at 10 µM | AID 1385, 2008 | 200,000 tested, 0.085% active | DNA repair protein RAD51 homolog 1 (Homo sapiens), Q06609 | hRad51 DNA strand exchange, fluorescence dequenching;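 active means inhibition above 40% at the single screening dose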;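 further: 0% = DMSO control wells and 100% = blanks with heterologous ssDNA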
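Test system: preformed human Rad51 ssDNA filaments; also added: Donor/quencher-labelled 47-bp dsDNA substrate; doses: 10 µM final, single point; times: 37 °C 15-min filament assembly, 30-min compound preincubation, 15-min exchange; detection: FRET fluorescence dequenching, excitation 485 nm, emission 520 nm; read-out basis: Fluorescence-based percent inhibition, control- and blank-normalised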
Measles CPE: compounds protecting cells from measles virus cytopathic effect, primary screen, measles RdRp inhibitor project, single point, MLSMR library, absorbance; Measles virus-infected cells, CPE protection; protection (pct of control), % at 4 µM; 140,000 tested, 1.5% active; AID 841, 2007; in the data active means protection mostly above about 24%, no sharp cut-off; inactive means mostly below about 26%
NPY-Y1 antag: NPY-Y1 receptor antagonists, primary screen, cell-based. Neuropeptide Y receptor type 1 (Homo sapiens), P25929. HEK293-CNG Y1 cells, membrane potential fluorescence; NPY at EC95, then isoproterenol. inhibition, % at 3.6 µM. 200,000 tested, 1% active. AID 1040, 2008;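 active means inhibition above the campaign mean inhibition of all tested compounds plus 3 SD, cut at about 20% in these data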;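 further: 0% = DMSO wells given NPY plus isoproterenol and 100% = isoproterenol alone without NPY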
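Assay system: HEK293 Y1/CNG channel cell line; Doses: single compound dose of 3.6 µM, 0.4% DMSO; Timing: dye 3 h, compound 60 min room temperature, stimulation 45 min; Technique: Membrane-potential fluorescent dye readout; Measure: % inhibition of NPY effect.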
NPY-Y2 antag: NPY-Y2 receptor antagonists, primary screen, cell-based; NPY-Y2 expressing cells, antagonist mode; Neuropeptide Y receptor type 2 (Homo sapiens), P49146; 140,000 tested, 0.99% active; inhibition, % at 2.7 µM; in the data active means inhibition above about 17%;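 further: 0% = vehicle with agonist challenge and 100% = reference antagonist with challenge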
Starred values were filed as active, the others as inactive.

Screening COC(=O)c1sccc1NC(=S)N1C(C)CCCC1C (centres undefined) returned NPY-Y2 PAM-ag -5, NPY1 pot ag -11, Rad51 HR inh 0 and NPY-Y1 antag 2.
C=CCOc1cccc(CNn2nnnc2N)c1 was read as NPY-Y2 PAM-ag 1, NPY1 pot ag 14, Rad51 HR inh -2 and NPY-Y1 antag 3.
Screening CCCn1c(SCC(=O)N2CCN(c3ccccc3)CC2)nc2ccccc2c1=O returned NPY-Y2 PAM-ag -23, NPY1 pot ag -28, Rad51 HR inh 5, Measles CPE 3, NPY-Y1 antag 21* and NPY-Y2 antag 19*.
Screening O=C(Cc1ccccc1)NCC(=O)OCC(=O)c1ccc(Cl)c([N+](=O)[O-])c1 returned NPY-Y2 PAM-ag 2, NPY1 pot ag -16, Rad51 HR inh -4, Measles CPE 7, NPY-Y1 antag -3 and NPY-Y2 antag 0.
`CC(=O)NC(Cc1ccccc1)C(=O)N1CCN(C(=O)c2ccco2)CC1` (centres undefined) gave NPY-Y2 PAM-ag 14, NPY1 pot ag -14, Rad51 HR inh 3, Measles CPE 36*, NPY-Y1 antag -1 and NPY-Y2 antag 1.
`COc1ccccc1NC(=O)Nc1ccc(F)c(F)c1` gave NPY-Y2 PAM-ag -11, NPY1 pot ag -13, Rad51 HR inh 41* and NPY-Y1 antag 2.
For COc1ccc(/C=C/C(=O)NC(=S)Nc2ccc(C(=O)O)cc2)cc1 the results were NPY-Y2 PAM-ag 12, NPY1 pot ag 7, Rad51 HR inh -16, Measles CPE 26, NPY-Y1 antag -1 and NPY-Y2 antag 2.
`CCN(CC)c1ccc(NC(=O)c2ccc3c(c2)c(C)c(C)n3C)cc1` gave NPY-Y2 PAM-ag 6, NPY1 pot ag 16, Rad51 HR inh 2 and NPY-Y1 antag 3.
`C[C@]12CCC(=O)C=C1CC[C@@H]1[C@@H]2[C@@H](O)C[C@@]2(C)[C@H]1CC[C@]2(O)C(=O)CO` gave NPY-Y2 PAM-ag 5, NPY1 pot ag 2, Rad51 HR inh 2, Measles CPE 14, NPY-Y1 antag 0 and NPY-Y2 antag 1.
For Cc1ccc(C(=O)N2CCN(c3cc(=O)[nH]nc3-c3ccccc3)CC2)cc1 the results were NPY-Y2 PAM-ag -20, NPY1 pot ag -5, Rad51 HR inh -2, Measles CPE 38*, NPY-Y1 antag -4 and NPY-Y2 antag 1.
CCc1nnc(NS(=O)(=O)c2ccc(N3C(=O)c4ccccc4C3=O)cc2)s1 was read as NPY-Y2 PAM-ag -16, NPY1 pot ag 7, Rad51 HR inh 1 and NPY-Y1 antag 6.
`C=C(C)Cn1c(SCC)nc2ccccc2c1=O` gave NPY-Y2 PAM-ag -3, NPY1 pot ag -3, Rad51 HR inh 3, Measles CPE 28*, NPY-Y1 antag 18 and NPY-Y2 antag 4.
CS(=O)(=O)Nc1cccc(C2=NN(S(C)(=O)=O)C(c3ccccc3)C2)c1 (centres undefined) was read as NPY-Y2 PAM-ag 5, NPY1 pot ag -5, Rad51 HR inh 43* and NPY-Y1 antag 1.
For COc1cc(-c2csc(N3CCOCC3)n2)cc(OC)c1OC the results were NPY-Y2 PAM-ag 19, NPY1 pot ag 2, Rad51 HR inh 9, Measles CPE 56*, NPY-Y1 antag -1 and NPY-Y2 antag 0.
`CCn1nc([N+](=O)[O-])c(C(C#N)c2nc3ccccc3n2C)c(Cl)c1=O` (centres undefined) gave NPY-Y2 PAM-ag 8, NPY1 pot ag -7, Rad51 HR inh 1, Measles CPE 23, NPY-Y1 antag 0 and NPY-Y2 antag 3.
For COc1ccc(C(=O)O/N=C(\C)c2ccccc2)cc1 the results were NPY-Y2 PAM-ag 1, NPY1 pot ag -8, Rad51 HR inh -3, Measles CPE 3, NPY-Y1 antag -2 and NPY-Y2 antag -2.

Assay outcomes deposited in PubChem BioAssay by several laboratories.
